Measured values as given in paper PMC7992179 (ACS Omega, 2021).

Tests used:
PTZ-induced convulsions = PTZ-induced convulsions in mice; format: in vivo; details: for average duration of seizure / latency time / seizure score / mortality: 5 mg/kg i.p., PTZ 70 mg/kg i.p., n = 10; for average duration of seizure / latency time / seizure score: mean ± SEM
Method in brief: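 Overnight-fasted albino mice (n = 10 per group) received test compound at 5 mg/kg i.p., suspended in carboxymethylcellulose and sonicated. Controls were vehicle, PTZ alone and lamotrigine (dose-finding at 1–5 mg/kg). Clonic seizures were induced with PTZ 70 mg/kg i.p. Recorded: latency, convulsion duration, number of convulsions, protection, and a 0–6 seizure score (6 = death). Mean ± SEM; one-way ANOVA with Dunnett's test versus the PTZ group.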

[1] = tested on: motor coordination on rotating rod; assay: Neurotoxicity / minimal motor impairment, rotating rod; format: in vivo; details: rod observed 5 min, mean ± SEM, 10 mice
Method in brief: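 White albino mice of either sex, 8–10 weeks, 25–35 g, were trained on a rotating rod (2.5 cm diameter, 25 cm high). After i.p. dosing (10, 30 or 50 mg/kg), motor coordination was scored over 5 min at 30 min and 4 h. Neurotoxicity meant failure to stay on the rod for 1 min. 10 mice per group; mean ± SEM.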

MCF-7 cell line = assay: MTT cytotoxicity assay in MCF-7 cells; format: cell-based, human; details: 48 h, MTT; for IC50 ± SD: MCF-7, 1–30 μM; for % inhibition/stimulation: conc. 30 μM
Method in brief: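 MCF-7 cells grown in Eagle's MEM with 10% FBS, 1% penicillin/streptomycin, 0.1 mM non-essential amino acids, 10 μg/mL insulin and 1 mM sodium pyruvate at 37 °C, 5% CO2. Trypsin/EDTA-harvested cells were seeded at 6 × 10^4 cells/mL and incubated overnight. Test compound (1–30 μM, or a fixed 30 μM screen against doxorubicin) was applied for 48 h. MTT 0.5 mg/mL for 4 h, DMSO, A570; % inhibition and IC50.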

Row | Substance | average duration of seizure (PTZ-induced convulsions) | latency time (PTZ-induced convulsions) | seizure score (PTZ-induced convulsions) | mortality (PTZ-induced convulsions) | enhancement of latency time of PTZ-induced seizures compared with the standard LTG drug (PTZ-induced convulsions; 5 mg/kg, vs LTG) | time on Rod ([1]; dose 10 mg/kg i.p.) | time on Rod ([1]; dose 30 mg/kg i.p.) | time on Rod ([1]; dose 50 mg/kg i.p.) | IC50 ± SD (MCF-7 cell line) | % inhibition/stimulation (MCF-7 cell line) | protection against PTZ-induced convulsions (PTZ-induced convulsions; dose of 5 mg/kg)
1 | (1E,2Z)-N-[6-(2,3-Dichlorophenyl)-5-{(E)-[(2E)-3-phenylprop-2-en-1-ylidene]amino}-1,2,4-triazin-3-yl]prop-2-en-1-imine Dibutyl Tin Dichloride Coordinate Complex of L1 [7a] | 110 ± 14.1 s | 220.0 ± 72.7 s | 12.0 ± 1.2 counts | 0.0 counts | 4% | 155.0 ± 97.5 s | 130.6 ± 92.4 s | 100.4 ± 87.7 s | inactive | 0.00% | 
2 | (1E,2Z)-N-[6-(2,3-Dichlorophenyl)-5-{(E)-[(2E)-3-phenylprop-2-en-1-ylidene]amino}-1,2,4-triazin-3-yl]prop-2-en-1-imine Silver Nitrate Coordinate Complex [6a] | 105 ± 7.1 s | 180.0 ± 75.9 s | 11.0 ± 2.3 counts | 1 counts |  | 141.7 ± 102.5 s | 120.0 ± 98.7 s | 75.8 ± 20.3 s | inactive | 0.00% | 90%
3 | (1E,2Z)-N-[6-(2,3-Dichlorophenyl)-5-{(E)-[(2E)-3-phenylprop-2-en-1-ylidene]amino}-1,2,4-triazin-3-yl]prop-2-en-1-imine Zinc Chloride Coordinate Complex [4a] | 86.5 ± 5.0 s | 145.0 ± 23.4 s | 15.0 ± 4.9 counts | 0.0 counts |  | 66.7 ± 15.1 s | 45.4 ± 10.3 s | 30.6 ± 4.2 s | inactive | 0.00% | 
